{"data": "Measurements pooled from the literature", "organism": "Trypanosoma brucei", "read-out": "parasite growth", "note": "Each line is one published result; the experiments were not run side by side."}
{"SMILES": "O=c1c(O[C@@H]2O[C@H](CO)[C@H](O)[C@H](O)[C@H]2O)c(-c2ccc(O)c(O)c2)oc2cc(O)cc(O)c12", "test": "resazurin", "setting": "48 h", "EC50 [nM]": 50000}
{"SMILES": "Cc1ccc(Cn2cc(C(=O)N/N=C/c3ccc([N+](=O)[O-])s3)c(=O)c3cc(Br)ccc32)cc1", "test": "resazurin", "setting": "72 h", "EC50 [nM]": 140}
{"SMILES": "Cc1cc(C)c(C#N)c(NCC(O)c2ccc(F)cc2)n1 (stereo not shown)", "test": "resazurin", "test system": "RHODESIENSE", "EC50 [nM]": 7860}
{"SMILES": "C[C@@H]1C/C=C/C=C/C=C/C=C/[C@H](O[C@@H]2O[C@H](C)[C@@H](O)[C@H](N)[C@@H]2O)C[C@@H]2O[C@](O)(C[C@@H](O)C[C@H]3O[C@@H]3/C=C/C(=O)O1)C[C@H](O)[C@H]2C(=O)O", "test": "resazurin", "setting": "48 h", "EC50 [nM]": 12000}
{"SMILES": "Cc1ccc(C(=O)Nc2ccc(S(=O)(=O)O)c3cc(S(=O)(=O)O)cc(S(=O)(=O)O)c23)cc1NC(=O)c1cccc(NC(=O)Nc2cccc(C(=O)Nc3cc(C(=O)Nc4ccc(S(=O)(=O)O)c5cc(S(=O)(=O)O)cc(S(=O)(=O)O)c45)ccc3C)c2)c1", "test system": "RHODESIENSE", "EC50 [nM]": 50}
{"SMILES": "CCCCCC(=O)NC(Cc1ccc(NC(=O)OC(C)(C)C)cc1)C(=O)NC(Cc1ccc(NC(=O)OC(C)(C)C)cc1)C(=O)NC(CC(C)C)C(=O)C1(C)CO1 (stereo not shown)", "test": "SYBR Green", "setting": "72 h", "EC50 [nM]": 465}
{"SMILES": "Cc1cc(C)c(C#N)c(SCC(=O)c2ccccc2C)n1", "test": "resazurin", "EC50 [nM]": 25800}
{"SMILES": "O=C(N/N=C/c1ccc([N+](=O)[O-])o1)c1cn(Cc2ccccc2)c2ccccc2c1=O", "test": "resazurin", "setting": "72 h", "EC50 [nM]": 570}
{"SMILES": "COc1ccc(C(=O)CSc2nc(C)cc(C)c2C#N)cc1", "test": "resazurin", "EC50 [nM]": "> 64000"}
{"SMILES": "N=C(N)c1ccc(OCCCCCOc2ccc(C(=N)N)cc2)cc1", "test": "SYBR Green", "test system": "GAMBIENSE", "EC50 [nM]": 9}
